Experimental data reported in ChEMBL document CHEMBL1240380, “Acinetobacter baumannii increases tolerance to antibiotics in response to monovalent cations” (Antimicrob Agents Chemother, 2010).
The source made the active and inactive calls. No cut-off for these calls is given here.

Legend:
Acinetobacter baumannii [1] = assay: Antibacterial activity against Acinetobacter baumannii ATCC 17978 assessed as bacterial growth at 0.75 mg/L in presence of 150 mM NaCl; type: functional
How it was run: (§1)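 Overnight cultures were diluted 1:100 in NaCl-free MHB and grown to OD600 0.4. They were then diluted to 10^5 CFU/ml in MHB with or without 150 mM NaCl, plus or minus antibiotic. Growth was run in triplicate for 12 h at 37°C with shaking at 180 rpm, and OD600 was read every 2 h.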

Acinetobacter baumannii [2] = assay: Antibacterial activity against Acinetobacter baumannii using MHB medium assessed as bacterial growth at 0.75 mg/L in presence of 150 mM of KCl; type: functional, organism-based
How it was run: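 Growth-curve challenge with 150 mM KCl in place of NaCl. Overnight cultures were diluted 1:100 in NaCl-free MHB and grown to OD600 0.4. They were then diluted to 10^5 CFU/ml in MHB with or without 150 mM KCl, plus antibiotic. Cultures ran in triplicate for 12 h at 37°C with shaking at 180 rpm, and OD600 was read every 2 h.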

Acinetobacter baumannii [3] = assay: Antibacterial activity against Acinetobacter baumannii using MHB medium assessed as bacterial growth at 1.5 mg/L after 12 hrs in presence of 30 mg/L efflux pump inhibitor PAbetaN; type: functional, organism-based
Acinetobacter baumannii [4] = assay: Antibacterial activity against Acinetobacter baumannii using MHB medium with 150 mM assessed as bacterial growth at 1.5 mg/L after 12 hrs in presence of 30 mg/L efflux pump inhibitor PAbetaN; type: functional, organism-based
Acinetobacter baumannii [5] = assay: Antibacterial activity against Acinetobacter baumannii ATCC 17978 using MHB medium assessed as bacterial growth at 0.75 mg/L after 12 hrs; type: functional, organism-based; how it was run: as §1
Acinetobacter baumannii [6] = assay: Antibacterial activity against Acinetobacter baumannii ATCC 17978 using MHB medium with 150 mM NaCl assessed as bacterial growth at 0.75 mg/L after 12 hrs; type: functional, organism-based; how it was run: as §1
Acinetobacter baumannii [7] = assay: Antibacterial activity against Acinetobacter baumannii isolate 510 using MHB medium assessed as bacterial growth at 0.75 mg/L after 12 hrs; type: functional, organism-based; how it was run: as §1
Acinetobacter baumannii [8] = assay: Antibacterial activity against Acinetobacter baumannii isolate 510 using MHB medium with 150 mM NaCl assessed as bacterial growth at 0.75 mg/L after 12 hrs; type: functional, organism-based; how it was run: as §1
Acinetobacter baumannii [9] = assay: Antibacterial activity against Acinetobacter baumannii isolate 2824 using MHB medium assessed as bacterial growth at 0.75 mg/L after 12 hrs; type: functional, organism-based; how it was run: as §1
Acinetobacter baumannii [10] = assay: Antibacterial activity against Acinetobacter baumannii isolate 2824 using MHB medium with 150 mM NaCl assessed as bacterial growth at 0.75 mg/L after 12 hrs; type: functional, organism-based; how it was run: as §1
Acinetobacter baumannii [11] = assay: Antibacterial activity against Acinetobacter baumannii isolate 2898 using MHB medium assessed as bacterial growth at 0.75 mg/L after 12 hrs; type: functional, organism-based; how it was run: as §1
Acinetobacter baumannii [12] = assay: Antibacterial activity against Acinetobacter baumannii isolate 2898 using MHB medium with 150 mM NaCl assessed as bacterial growth at 0.75 mg/L after 12 hrs; type: functional, organism-based; how it was run: as §1
Acinetobacter baumannii [13] = assay: Antibacterial activity against Acinetobacter baumannii isolate 4860 using MHB medium assessed as bacterial growth at 0.75 mg/L after 12 hrs; type: functional, organism-based; how it was run: as §1
Acinetobacter baumannii [14] = assay: Antibacterial activity against Acinetobacter baumannii isolate 4860 using MHB medium with 150 mM NaCl assessed as bacterial growth at 0.75 mg/L after 12 hrs; type: functional, organism-based; how it was run: as §1
Acinetobacter baumannii [15] = assay: Antibacterial activity against Acinetobacter baumannii isolate 5191 using MHB medium assessed as bacterial growth at 0.75 mg/L after 12 hrs; type: functional, organism-based; how it was run: as §1
Acinetobacter baumannii [16] = assay: Antibacterial activity against Acinetobacter baumannii isolate 5191 using MHB medium with 150 mM NaCl assessed as bacterial growth at 0.75 mg/L after 12 hrs; type: functional, organism-based; how it was run: as §1
Acinetobacter baumannii [17] = assay: Antibacterial activity against Acinetobacter baumannii ATCC 17978 using MHB medium after 24 hrs; type: functional
How it was run: (§2)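 MIC by CLSI broth microdilution in MHB, with the medium supplemented with 150 mM NaCl where indicated. The read-out was taken after 24 h of drug exposure.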

Acinetobacter baumannii [18] = assay: Antibacterial activity against Acinetobacter baumannii ATCC 17978 using MHB medium with 150 mM NaCl after 24 hrs; type: functional; how it was run: as §2
Acinetobacter baumannii [19] = assay: Antibacterial activity against Acinetobacter baumannii isolate 510 using MHB medium after 24 hrs; type: functional, organism-based; how it was run: as §2
Acinetobacter baumannii [20] = assay: Antibacterial activity against Acinetobacter baumannii isolate 510 using MHB medium with 150 mM NaCl after 24 hrs; type: functional, organism-based; how it was run: as §2
Acinetobacter baumannii [21] = assay: Antibacterial activity against Acinetobacter baumannii isolate 2824 using MHB medium after 24 hrs; type: functional, organism-based; how it was run: as §2
Acinetobacter baumannii [22] = assay: Antibacterial activity against Acinetobacter baumannii isolate 2824 using MHB medium with 150 mM NaCl after 24 hrs; type: functional, organism-based; how it was run: as §2
Acinetobacter baumannii [23] = assay: Antibacterial activity against Acinetobacter baumannii isolate 2898 using MHB medium after 24 hrs; type: functional, organism-based; how it was run: as §2
Acinetobacter baumannii [24] = assay: Antibacterial activity against Acinetobacter baumannii isolate 2898 using MHB medium with 150 mM NaCl after 24 hrs; type: functional, organism-based; how it was run: as §2
Acinetobacter baumannii [25] = assay: Antibacterial activity against Acinetobacter baumannii isolate 4860 using MHB medium after 24 hrs; type: functional, organism-based; how it was run: as §2
Acinetobacter baumannii [26] = assay: Antibacterial activity against Acinetobacter baumannii isolate 4860 using MHB medium with 150 mM NaCl after 24 hrs; type: functional, organism-based; how it was run: as §2
Acinetobacter baumannii [27] = assay: Antibacterial activity against Acinetobacter baumannii isolate 5191 using MHB medium after 24 hrs; type: functional, organism-based; how it was run: as §2
Acinetobacter baumannii [28] = assay: Antibacterial activity against Acinetobacter baumannii isolate 5191 using MHB medium with 150 mM NaCl after 24 hrs; type: functional, organism-based; how it was run: as §2
Acinetobacter baumannii [29] = assay: Antibacterial activity against Acinetobacter baumannii using MHB medium with NaCl in presence of efflux pump inhibitor PAbetaN; type: functional, organism-based
How it was run: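 Cells in MHB with or without 150 mM NaCl were pretreated with 60 mg/liter PAβN for 30 min at room temperature before antibiotic was added. Cultures at 10^5 CFU/ml were then grown in triplicate for 12 h at 37°C with shaking at 180 rpm, and OD600 was monitored every 2 h.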

Sequence: COLISTIN
- Activity (Acinetobacter baumannii [1]): inactive
- Activity (Acinetobacter baumannii [2]): inactive
- Activity (Acinetobacter baumannii [3]): inactive
- Activity (Acinetobacter baumannii [4]): inactive
- Activity (Acinetobacter baumannii [5]): Active
- Activity (Acinetobacter baumannii [6]): inactive
- Activity (Acinetobacter baumannii [7]): Active
- Activity (Acinetobacter baumannii [8]): inactive
- Activity (Acinetobacter baumannii [9]): Active
- Activity (Acinetobacter baumannii [10]): inactive
- Activity (Acinetobacter baumannii [11]): Active
- Activity (Acinetobacter baumannii [12]): inactive
- Activity (Acinetobacter baumannii [13]): Active
- Activity (Acinetobacter baumannii [14]): inactive
- Activity (Acinetobacter baumannii [15]): Active
- Activity (Acinetobacter baumannii [16]): inactive
- MIC (Acinetobacter baumannii [17]): 0.75 µg/mL
- MIC (Acinetobacter baumannii [18]): 1.5 µg/mL
- MIC (Acinetobacter baumannii [19]): 0.75 µg/mL
- MIC (Acinetobacter baumannii [20]): 1.5 µg/mL
- MIC (Acinetobacter baumannii [21]): 0.75 µg/mL
- MIC (Acinetobacter baumannii [22]): 1.5 µg/mL
- MIC (Acinetobacter baumannii [23]): 1 µg/mL
- MIC (Acinetobacter baumannii [24]): 1.5 µg/mL
- MIC (Acinetobacter baumannii [25]): 2 µg/mL
- MIC (Acinetobacter baumannii [26]): 1.5 µg/mL
- MIC (Acinetobacter baumannii [27]): 0.75 µg/mL
- MIC (Acinetobacter baumannii [28]): 1.5 µg/mL
- MIC (Acinetobacter baumannii [29]): > 4 µg/mL
